# Screening data (PubChem BioAssay)
# NF-kB expr up – NF-kB expression increase, human neuronal cells; AID 1239; NF-kB reporter expression; stronger effect = higher value; fold change at 12.5 µM; hit rate 1.6% among 190,000; in the data active = fold change above about 3.3
# STAT1 activator – activators of IFN-gamma induced STAT1 signaling; NIH 3T3 STAT1-luciferase reporter, luminescence; 100% = IFN-gamma alone, no compound; activation (% of control), % at 5.5 µM; hit rate 2.6% among 200,000; AID 932;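 active = activation above the screen-wide mean activation plus 3 SD, cut at about 130% in these data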
# STAT3 activator – STAT3 signaling activation. U3A cells, IL-6 STAT3-luciferase reporter, luminescence; 100% = signal with IL-6 EC80 alone. activation (% of control), % at 5.6 µM. hit rate 0.91% among 190,000. AID 871;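 active = activation above the screen-wide mean of compound activation plus 3 SD, cut at about 130% in these data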
#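 System – human U3A cells carrying STAT3-luciferase construct · Probe or stimulus – Interleukin-6, 33 ng/mL · Schedule – compound 1 h, then IL-6 6 h at 37 °C · Signal – luminescence from STAT3-driven luciferase reporter · Evaluation – percent of IL-6-only median luminescence · Benchmarks – IL-6-only high control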
# STAT3 inh-1 – inhibitors of IL-6 induced STAT3 signaling; U3A cells, IL-6 STAT3-luciferase reporter, luminescence; host cell line lacks STAT1; inhibition, % at 5.5 µM; hit rate 0.89% among 190,000;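 active = inhibition above the mean inhibition across all screened compounds plus 3 SD, cut at about 44% in these data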
# APP 5'UTR act – activates APP 5'UTR luciferase reporter; SH-SY5Y APP 5'UTR luciferase reporter, luminescence; zero percent = DMSO vehicle wells; AID 1276; activation, % at 2 µM; hit rate 1% among 190,000;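 active = activation above a set limit, based on mean plus 3 SD of controls, cut at about 140% in these data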
# STAT1 blocker – inhibitors of IFN-gamma induced STAT1 signaling; inhibition, % at 5.5 µM; hit rate 0.35% among 200,000; AID 920; NIH 3T3 STAT1-luciferase reporter, luminescence;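 active = inhibition above a set limit, the mean inhibition across all tested compounds plus 3 SD, cut at about 34% in these data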
# STAT3 inh-2 – confirmation of STAT3 signaling inhibitors; hit rate 45% among 1,200; inhibition, % at 5.7 µM; shares compounds with STAT3 inh-1; U3A cells, IL-6 STAT3 luciferase reporter, luminescence; cell line lacks STAT1;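 active = inhibition above the hit cutoff computed for the primary STAT3 screen, cut at about 44% in these data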
# NFkB inh STAT3ct – NF-kappaB inhibition in STAT3 inhibitor counter-screen. HEK293T NF-kB luciferase reporter, TNF-alpha induced. hit rate 36% among 1,200. AID 1308. inhibition, % at 5.7 µM. shares compounds with STAT3 inh-1;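 active = inhibition above the mean of solvent-only control wells plus 3 SD, cutoff set per campaign, cut at about 13% in these data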
# STAT1 inh 2 – inhibits STAT1, counter-screen to STAT3 inhibitors | shares compounds with STAT3 inh-1 | NIH 3T3 STAT1-luciferase reporter, IFN-gamma induced, luminescence | inhibition, % at 5.7 µM | hit rate 27% among 1,200;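 active = inhibition above the mean plus 3 SD of solvent-only control wells, limit set per screening run, cut at about 16% in these data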
# A number is an active result; i = inactive; nt = no result shown. This is a sample that favours compounds with a hit; in the whole collection about 4.9% have one here.
SMILES,NF-kB expr up,STAT1 activator,STAT3 activator,STAT3 inh-1,APP 5'UTR act,STAT1 blocker,STAT3 inh-2,NFkB inh STAT3ct,STAT1 inh 2
CC1(C)CC(N=Cc2c(O)n(Cc3ccc4c(c3)OCO4)c(=O)c3ccccc23)CC(C)(C)N1,i,i,i,i,i,i,nt,nt,nt
CCOc1ccc(C(=O)NCCc2ccccc2)cc1,3.6,i,i,55,i,i,i,i,i
Cc1nc(CN(C)C(=O)c2cc(COc3ccc4ncccc4c3)on2)cs1,i,i,i,71,i,i,62,19,24
Cc1cccc(NC(=O)c2ccc3c(Cl)c4c(nc3c2)CCCC4)n1,i,145,i,64,160,i,i,i,i
O=C(NCc1ccc2c(c1)OCO2)C1CCC(=O)N1C1CCCC1 (stereo not drawn),i,i,i,i,i,i,nt,nt,nt
Cc1ccccc1OCCN(C#N)c1nc(N(C)C)nc(N(C)C)n1,i,i,i,i,i,i,nt,nt,nt
Cc1cc(C(=O)CSc2nnc(-c3ccccc3F)o2)c(C)n1Cc1cccs1,i,i,i,i,i,i,nt,nt,nt
O=C(CSc1nnc(-c2ccccc2)o1)Nc1ccccc1F,i,i,i,45,i,i,i,i,i
Clc1ccc(-c2cn3nc4c(nc3n2)CCCC4)cc1,i,i,i,51,191,i,i,i,i
Cc1ccc2[nH]c3c(NCc4ccco4)ncnc3c2c1,i,i,i,60,i,i,45,i,i
CC(=O)Nc1ccc2oc(-c3cc(F)c(F)cc3Cl)nc2c1,6.1,148,i,46,i,i,i,i,i
O=C(Nc1ccc2c(c1)OCCO2)c1cc2ccccc2o1,9.2,i,i,66,225,i,i,i,i
O=C1CCCN1c1ccc(S(=O)(=O)N2CCC(c3ccccc3)CC2)cc1,i,i,i,69.1,i,i,55.8,i,i
Cc1ccc(C(=O)CSc2cnc3ccccc3n2)cc1C,i,i,i,54,154,i,i,i,i
CCC1CCCCN1C(=O)c1cc(COc2ccc3ncccc3c2)on1 (stereo not drawn),i,i,i,85,i,i,83,32,21
COc1ccc(NC2=Nc3cccc4cccc2c34)cc1,i,i,i,i,i,i,nt,nt,nt
C[n+]1c2n(c3ccccc31)N=C(c1cc(C(C)(C)C)c(O)c(C(C)(C)C)c1)CS2,i,i,i,79,i,i,79,37,i
COc1ccccc1N1CCN(c2ccc(-c3ccccc3)nn2)CC1,6.6,i,i,67,i,i,i,18,i
CC1CCCN(c2ccc(C(=O)NCc3cccs3)cn2)C1 (stereo not drawn),i,i,i,i,i,i,nt,nt,nt
CCCC(C)C(=O)Nc1ccc(S(=O)(=O)Nc2nccs2)cc1 (stereo not drawn),i,i,i,i,i,i,nt,nt,nt
COc1ccc(OC)c(NC(=O)COC(=O)/C=C/c2ccc(Cl)cc2)c1,i,i,i,i,i,i,nt,nt,nt
Cc1ccc2oc(-c3cccc(NC(=O)Cc4cccs4)c3)nc2c1,i,i,i,i,i,i,nt,nt,nt
Cc1ccnc(NC(=O)COc2ccccc2[N+](=O)[O-])c1,i,i,i,48,150,i,i,i,i
Cc1ccc(NC2=Nc3ccccc3CS2)cc1,5.6,i,i,59,184,i,i,i,i
CCc1nc(C)cn1S(=O)(=O)c1cc(C)c(OC)c(C)c1C,i,i,i,53.8,i,i,44.6,i,17.2
SMILES,NF-kB expr up,STAT1 activator,STAT3 activator,STAT3 inh-1,APP 5'UTR act,STAT1 blocker,STAT3 inh-2,NFkB inh STAT3ct,STAT1 inh 2
O=C(Nc1cccc(S(=O)(=O)Nc2ccc(Cl)cc2)c1)c1ccc(Cl)nc1,i,i,i,79,i,i,81,27,23
COc1cccc(C=Nc2ccc3c(c2)OCCO3)c1O,i,i,i,49,i,i,i,i,i
CCCOc1ccc(-c2nnc(-c3cccs3)o2)cc1,5.17,i,i,66.1,i,i,i,i,i
CCCCCCCCNC(=S)NCCN1CCCCC1,i,i,i,i,i,i,nt,nt,nt
Cc1ccc(-c2nnc(SCC(=O)Nc3ccccc3F)o2)cc1,i,i,i,56,i,i,i,i,i
O=C(O)c1nc(-c2ccccc2)n(-c2cccc(C(F)(F)F)c2)n1,i,i,i,i,i,i,nt,nt,nt
CC(=O)NC(Cc1cccc(F)c1)C(=O)NC1CCN(C(=O)c2ccc(C)cc2)CC1 (stereo not drawn),i,i,i,i,i,i,nt,nt,nt
NC(=O)c1ccccc1N/C=C/C(=O)c1ccccc1,5.5,i,i,49,i,i,i,i,i
Nc1nc(Br)c2c(F)cccc2c1-c1ccccc1,i,i,i,46,i,i,i,i,i
CCOc1cccc2cc(-c3cn4cc(C)ccc4n3)c(=O)oc12,3.5,141,i,69,i,i,i,i,i
c1ccc(CNc2ncnc3nc[nH]c23)nc1,i,i,i,i,i,i,nt,nt,nt
CCOC(=O)N1CCC(NC(=O)C2CCN(c3nc(-c4ccc(OC)cc4)no3)CC2)CC1,i,i,i,50,i,i,i,i,i
CC(=O)c1cc(C(=O)Nc2ccc(C(=O)O)cc2)oc1C,i,i,i,i,i,i,nt,nt,nt
O=C(CCn1cnc2ccccc2c1=O)Nc1cccc(Cl)c1Cl,i,i,i,i,i,i,nt,nt,nt
COc1ccc(-c2noc(CCCC(=O)N3CCOCC3)n2)cc1,nt,i,i,i,i,i,nt,nt,nt
O=C(c1cccs1)N1CCCc2ccccc21,i,i,i,i,i,i,nt,nt,nt
COc1ccc(N=C/C=C2\C=C(c3ccccc3)OC(C)(C)O2)cc1,i,i,i,48,i,i,i,i,i
O=C(NCc1ccccc1)c1cccc(COc2ccc3c(c2)CCC3)c1,i,i,i,56,i,i,45,34,27
CCc1ccc(NC(=O)c2cc(C(C)C)on2)cc1,7.98,i,i,48.3,136.8,i,i,i,i
CCOc1ccc(-n2c(-c3ccccc3)c[n+]3c2CCC3)cc1,i,i,i,71,i,i,59,i,22
CCCN(c1ccc(C(C)C)cc1)S(=O)(=O)c1c(C)noc1C,i,i,i,i,i,i,nt,nt,nt
